# Laboratory results as given in ChEMBL document CHEMBL1127630, “New dual inhibitors of neutral endopeptidase and angiotensin-converting enzyme: rational design, bioavailability, and pharmacological responses in experimental hypertension” (J Med Chem, 1994).
# How the values were obtained:
# [1] = biological target: T1, Angiotensin-converting enzyme (Mus musculus) (UniProt P09470); experiment: In vivo inhibition of lung ACE was observed at 120 min after oral administration of the compound; format: functional, organism-based; parameters: concentration or dose not given beside the values
# T1 sequence (whole entry): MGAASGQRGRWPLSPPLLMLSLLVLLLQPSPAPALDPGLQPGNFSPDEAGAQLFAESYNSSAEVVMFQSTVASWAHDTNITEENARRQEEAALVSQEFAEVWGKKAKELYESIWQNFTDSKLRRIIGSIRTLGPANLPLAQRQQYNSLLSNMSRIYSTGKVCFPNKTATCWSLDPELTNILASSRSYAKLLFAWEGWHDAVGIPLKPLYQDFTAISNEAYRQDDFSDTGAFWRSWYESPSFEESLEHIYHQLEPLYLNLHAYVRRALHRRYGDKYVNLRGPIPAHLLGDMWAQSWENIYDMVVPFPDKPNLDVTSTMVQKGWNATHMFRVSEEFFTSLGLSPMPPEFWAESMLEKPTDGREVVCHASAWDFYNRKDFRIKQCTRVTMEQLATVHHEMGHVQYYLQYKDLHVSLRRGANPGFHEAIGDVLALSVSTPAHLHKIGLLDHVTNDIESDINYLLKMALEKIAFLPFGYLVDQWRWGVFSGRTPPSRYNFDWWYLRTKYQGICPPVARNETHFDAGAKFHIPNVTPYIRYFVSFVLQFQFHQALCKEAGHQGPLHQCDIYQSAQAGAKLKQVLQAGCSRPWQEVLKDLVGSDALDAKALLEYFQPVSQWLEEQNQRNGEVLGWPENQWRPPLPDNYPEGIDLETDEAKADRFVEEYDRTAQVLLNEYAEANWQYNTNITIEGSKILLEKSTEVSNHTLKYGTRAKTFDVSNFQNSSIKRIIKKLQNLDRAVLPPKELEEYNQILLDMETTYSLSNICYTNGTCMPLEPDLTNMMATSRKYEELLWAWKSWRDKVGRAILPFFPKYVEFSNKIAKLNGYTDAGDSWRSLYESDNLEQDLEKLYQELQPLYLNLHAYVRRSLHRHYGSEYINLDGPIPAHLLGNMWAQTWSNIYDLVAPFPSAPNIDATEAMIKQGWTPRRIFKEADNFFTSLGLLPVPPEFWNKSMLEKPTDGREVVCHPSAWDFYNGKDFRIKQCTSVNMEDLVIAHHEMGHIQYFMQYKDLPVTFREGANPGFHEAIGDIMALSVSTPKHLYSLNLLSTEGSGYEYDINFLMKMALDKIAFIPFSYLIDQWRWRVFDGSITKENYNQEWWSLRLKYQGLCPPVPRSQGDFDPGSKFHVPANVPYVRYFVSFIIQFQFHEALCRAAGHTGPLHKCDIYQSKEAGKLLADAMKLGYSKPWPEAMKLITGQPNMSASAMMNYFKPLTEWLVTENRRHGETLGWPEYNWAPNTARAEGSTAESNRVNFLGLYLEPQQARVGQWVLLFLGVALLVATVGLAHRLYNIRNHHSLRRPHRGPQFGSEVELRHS
# Mus musculus [2] = experiment: In vivo inhibition of lung ACE was observed at 60 min after oral administration; format: functional; parameters: concentration or dose not given beside the values
# [3] = biological target: T1, Angiotensin-converting enzyme (Mus musculus); experiment: In vivo inhibition of lung ACE was observed at 240 min after oral administration of the compound; format: functional, organism-based; parameters: concentration or dose not given beside the values
# [4] = biological target: T2, Neprilysin (Mus musculus) (UniProt Q61391); experiment: Inhibition of Neutral Endopeptidase activity was measured by using the displacement of [3H]HACBOGly from mouse kidney after 4 hr oral administration; parameters: scale not given: the % may be the effect or the level left
# T2 sequence (whole entry): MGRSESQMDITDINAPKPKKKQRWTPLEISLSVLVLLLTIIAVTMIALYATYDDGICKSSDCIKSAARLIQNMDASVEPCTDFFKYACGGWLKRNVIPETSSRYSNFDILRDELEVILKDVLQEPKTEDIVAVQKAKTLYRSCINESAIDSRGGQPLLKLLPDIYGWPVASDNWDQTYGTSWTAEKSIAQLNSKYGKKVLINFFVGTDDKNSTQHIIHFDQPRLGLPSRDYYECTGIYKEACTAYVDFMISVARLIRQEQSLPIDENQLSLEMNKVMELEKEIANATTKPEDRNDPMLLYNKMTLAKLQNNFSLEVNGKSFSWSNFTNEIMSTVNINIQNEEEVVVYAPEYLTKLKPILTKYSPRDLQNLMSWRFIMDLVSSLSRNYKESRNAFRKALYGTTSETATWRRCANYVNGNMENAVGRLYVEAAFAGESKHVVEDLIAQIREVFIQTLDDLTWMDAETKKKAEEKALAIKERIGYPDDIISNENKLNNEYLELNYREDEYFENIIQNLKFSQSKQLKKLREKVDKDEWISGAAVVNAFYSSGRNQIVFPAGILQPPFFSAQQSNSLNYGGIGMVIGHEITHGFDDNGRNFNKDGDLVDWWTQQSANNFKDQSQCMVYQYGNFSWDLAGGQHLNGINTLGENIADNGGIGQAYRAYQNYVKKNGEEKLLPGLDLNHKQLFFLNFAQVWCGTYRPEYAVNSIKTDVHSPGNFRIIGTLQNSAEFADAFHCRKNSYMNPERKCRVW
# In short: (§1)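 Mice dosed orally at 2.6 X 10-6 mol/kg in 10% ethanol/10% cremophor/80% water. [3H]HACBOGly (1 uCi) injected iv at intervals after dosing. Kidneys taken 15 min later, homogenized in 50 mM Tris-HCl pH 7.4 at 4 °C and filtered, radioactivity counted. Inhibition expressed as percent displacement versus control. Nonspecific binding defined with coinjected retrothiorphan (10.000 eq).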
# [5] = biological target: T2, Neprilysin (Mus musculus); experiment: Inhibition of Neutral Endopeptidase activity was measured by using the displacement of [3H]HACBOGly from mouse kidney after 1 hour oral administration; parameters: scale not given: the % may be the effect or the level left; in short: as §1
# [6] = biological target: T2, Neprilysin (Mus musculus); experiment: Inhibition of Neutral Endopeptidase activity was measured by using the displacement of [3H]HACBOGly from mouse kidney after 16h oral administration; parameters: scale not given: the % may be the effect or the level left; in short: as §1
# [7] = biological target: T2, Neprilysin (Mus musculus); experiment: Inhibition of Neutral Endopeptidase activity was measured by using the displacement of [3H]HACBOGly from mouse kidney after 2 hr oral administration; parameters: scale not given: the % may be the effect or the level left; in short: as §1
# [8] = biological target: T2, Neprilysin (Mus musculus); experiment: Inhibition of Neutral Endopeptidase activity was measured by using the displacement of [3H]HACBOGly from mouse kidney after 8 hr oral administration; parameters: scale not given: the % may be the effect or the level left; in short: as §1
# [9] = biological target: T1, Angiotensin-converting enzyme (Mus musculus); experiment: In vivo inhibition of lung ACE was observed at 30 min after oral administration of the compound; format: organism-based; parameters: concentration or dose not given beside the values
# [10] = biological target: T1, Angiotensin-converting enzyme (Mus musculus); experiment: Inhibition of lung Angiotensin Converting Enzyme (ACE) in mouse at a dose of 2.6*10e-5 mol/kg after 20 min oral administration
# In short: (§2)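 Prescreen in mice: single oral dose of 2.6 X 10-5 mol/kg of prodrug (thioacetyl and benzyl ester protected, tested as stereoisomer mixtures). Inhibition of binding of a tritiated ACE probe to lung measured 20 and 60 min after dosing. Mean ± SEM of three experiments, three mice each.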
# Mus musculus [11] = experiment: Time course of the in vivo inhibition (percent of control) of lung ACE was observed at 30 min after oral administration of the compound; format: functional; parameters: scale not given: the % may be the effect or the level left
# Mus musculus [12] = experiment: (§3) In vivo inhibition of lung Angiotensin I converting enzyme in mouse at a dose of 2.6*10e-5 mol/kg after 60 min oral administration; format: functional; in short: as §2
# [13] = biological target: T1, Angiotensin-converting enzyme (Mus musculus); experiment: as §3; format: organism-based; in short: as §2
Control [1] [%],Control [3] [%],Control [4] [%],Control [5] [%],Control [6] [%],Control [7] [%],Control [8] [%],Control [9] [%],inhibition [10] [%],inhibition [13] [%],SMILES,Control (Mus musculus [2]) [%],Control (Mus musculus [11]) [%],Inhibition (Mus musculus [12]) [%]
42,37,100,100,10,100,94,72,–,–,C[C@H](NC(=O)[C@@H](CSC(=O)C12CC3CC(CC(C3)C1)C2)[C@@H](C)c1ccccc1)C(=O)O,54,–,–
21,2,–,–,–,–,–,–,54,–,CC(=O)SCC(C(=O)N[C@@H](C)C(=O)OCc1ccccc1)C(C)c1ccccc1 (some centres not stated),46,41,44
–,–,–,–,–,–,–,–,36,43,CC(=O)SCC(C(=O)NCC(=O)OCc1ccccc1)C(C)c1ccccc1 (configuration not stated),–,–,–
